Results from ChEMBL document CHEMBL1128482, “Syntheses, calcium channel agonist-antagonist modulation activities, and voltage-clamp studies of isopropyl 1,4-dihydro-2,6-dimethyl-3-nitro-4-pyridinylpyridine-5-carboxylate racemates and enantiomers” (J Med Chem, 1995).

Assays:
Cavia porcellus [1] = organism: Cavia porcellus; assay: Calcium channel antagonist activity in guinea pig ileum longitudinal smooth muscle (GPILSM) at 10e-6 M; assay type: functional, organism-based
Cavia porcellus [2] = organism: Cavia porcellus; assay: Calcium channel agonist activity in guinea pig ileum longitudinal smooth muscle (GPILSM) at 10e-6 M; assay type: functional, organism-based
Cavia porcellus [3] = organism: Cavia porcellus; assay: Calcium channel agonist activity in guinea pig left atrium (GPLA) at 10e-6 M; assay type: functional; conditions: Cardiac atrium
Summary of the method: (§1)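 Isolated guinea pig left atrium: positive inotropic response was taken as the percentage increase in contractile force over the tissue's basal force measured without test compound.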

Cavia porcellus [4] = organism: Cavia porcellus; assay: Calcium channel agonist activity in guinea pig left atrium (GPLA) at 10e-8 M; assay type: functional; conditions: Cardiac atrium; summary of the method: as §1
Cavia porcellus [5] = organism: Cavia porcellus; assay: Calcium channel agonist activity in guinea pig ileum longitudinal smooth muscle (GPILSM) at 10e-7 M; assay type: functional, organism-based
Cavia porcellus [6] = organism: Cavia porcellus; assay: Calcium channel agonist activity in guinea pig left atrium (GPLA) at 10e-7 M; assay type: functional; conditions: Cardiac atrium; summary of the method: as §1
Cavia porcellus [7] = organism: Cavia porcellus; assay: Calcium channel agonist activity in guinea pig ileum longitudinal smooth muscle (GPILSM) at 10e-5 M; assay type: functional, organism-based
Cavia porcellus [8] = organism: Cavia porcellus; assay: Calcium channel agonist activity in guinea pig left atrium (GPLA) at 10e-5 M; assay type: functional; conditions: Cardiac atrium; summary of the method: as §1
Cavia porcellus [9] = organism: Cavia porcellus; assay: Calcium channel antagonist activity in guinea pig ileum longitudinal smooth muscle (GPILSM) at 10e-7 M; assay type: functional, organism-based
Cavia porcellus [10] = organism: Cavia porcellus; assay: Calcium channel agonist activity in guinea pig left atrium (GPLA) at 10e-8 M; conditions: Cardiac atrium
Cavia porcellus [11] = organism: Cavia porcellus; assay: Calcium channel agonist activity in guinea pig left atrium (GPLA) at 10e-9 M; conditions: Cardiac atrium

CC1=NC(C)=C([N+](=O)[O-])C(c2ccccn2)/C1=C(\O)OC(C)C (racemic)
IC50 (Cavia porcellus [1]): 4.87 µM
EC50 (Cavia porcellus [2]): 5.27 µM
EC50 (Cavia porcellus [3]): 9.67 µM
EC50 (Cavia porcellus [4]): 0.0458 µM

COC(=O)C1=C(C)NC(C)=C([N+](=O)[O-])C1c1ccccc1C(F)(F)F (centres undefined)
EC50 (Cavia porcellus [5]): 0.23 µM
EC50 (Cavia porcellus [6]): 0.77 µM

CC1=NC(C)=C([N+](=O)[O-])C(c2cccnc2)/C1=C(\O)OC(C)C (racemic)
EC50 (Cavia porcellus [7]): 48 µM
EC50 (Cavia porcellus [8]): 28.5 µM

CC1=NC(C)=C([N+](=O)[O-])C(c2ccccn2)/C1=C(\O)OC(C)C (centres undefined)
IC50 (Cavia porcellus [9]): 0.207 µM
EC50 (Cavia porcellus [10]): 0.0458 µM
EC50 (Cavia porcellus [11]): 0.00446 µM
EC50 (Cavia porcellus [2]): 5.27 µM

CC1=NC(C)=C([N+](=O)[O-])C(c2ccncc2)/C1=C(\O)OC(C)C (racemic)
EC50 (Cavia porcellus [7]): 35 µM
EC50 (Cavia porcellus [3]): 8.05 µM
